Experiments:
[1] = target: T1, 5-hydroxytryptamine receptor 1F (Homo sapiens, UniProt P30939); experiment: Compound was tested for the displacement of [3H]5-HT binding to cloned human 5-hydroxytryptamine 1F receptor stably expressed in CHO cells; type: cell-based
T1 sequence (P30939 whole entry): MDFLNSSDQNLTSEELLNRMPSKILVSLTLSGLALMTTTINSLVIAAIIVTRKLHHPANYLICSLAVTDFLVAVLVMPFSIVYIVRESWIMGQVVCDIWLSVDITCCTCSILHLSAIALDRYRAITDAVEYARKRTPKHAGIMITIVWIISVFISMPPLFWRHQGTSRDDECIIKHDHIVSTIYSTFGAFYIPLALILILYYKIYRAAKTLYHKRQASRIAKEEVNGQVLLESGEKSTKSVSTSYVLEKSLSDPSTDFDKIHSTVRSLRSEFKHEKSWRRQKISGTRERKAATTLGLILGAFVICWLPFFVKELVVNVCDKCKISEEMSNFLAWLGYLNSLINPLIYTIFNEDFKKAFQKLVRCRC

[2] = target: 5-hydroxytryptamine receptor 5A (Homo sapiens, UniProt P47898); experiment: Compound was tested for the displacement of [3H]5-HT binding to cloned human 5-hydroxytryptamine 5A receptor stably expressed in CHO cells; type: cell-based
5-hydroxytryptamine receptor 5A, sequence (P47898 whole entry): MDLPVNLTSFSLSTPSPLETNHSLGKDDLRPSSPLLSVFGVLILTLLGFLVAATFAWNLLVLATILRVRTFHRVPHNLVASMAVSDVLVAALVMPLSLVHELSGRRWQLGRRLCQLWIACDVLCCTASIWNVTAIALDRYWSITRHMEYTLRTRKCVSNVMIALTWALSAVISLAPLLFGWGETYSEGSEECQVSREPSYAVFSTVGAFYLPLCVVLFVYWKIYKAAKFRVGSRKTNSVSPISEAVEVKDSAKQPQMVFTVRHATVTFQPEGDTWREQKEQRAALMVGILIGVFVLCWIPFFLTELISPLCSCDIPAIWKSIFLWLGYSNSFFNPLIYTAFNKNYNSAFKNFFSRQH

[3] = target: T2, 5-hydroxytryptamine receptor 1A (Homo sapiens, UniProt P08908); experiment: Compound was tested for the displacement of [3H]5-HT binding to cloned 5-hydroxytryptamine 1A receptor stably expressed in CHO cells; type: cell-based
T2 sequence (P08908 whole entry): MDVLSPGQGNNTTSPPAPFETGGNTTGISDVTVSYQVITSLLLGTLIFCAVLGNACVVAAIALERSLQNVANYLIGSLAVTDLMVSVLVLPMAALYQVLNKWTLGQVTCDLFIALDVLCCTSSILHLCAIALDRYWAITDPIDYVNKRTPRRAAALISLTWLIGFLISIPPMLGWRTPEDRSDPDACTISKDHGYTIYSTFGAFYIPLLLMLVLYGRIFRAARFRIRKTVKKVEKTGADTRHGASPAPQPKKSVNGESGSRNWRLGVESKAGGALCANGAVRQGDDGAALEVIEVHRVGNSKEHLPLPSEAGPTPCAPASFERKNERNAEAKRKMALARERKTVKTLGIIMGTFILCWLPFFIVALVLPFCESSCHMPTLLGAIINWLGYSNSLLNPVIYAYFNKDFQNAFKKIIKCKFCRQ

[4] = target: 5-hydroxytryptamine receptor 6 (Rattus norvegicus, UniProt P31388); experiment: Compound was tested for the displacement of [3H]5-HT binding to cloned rat 5-hydroxytryptamine 6 receptor stably expressed in CHO cells; type: cell-based
5-hydroxytryptamine receptor 6, sequence (P31388 whole entry): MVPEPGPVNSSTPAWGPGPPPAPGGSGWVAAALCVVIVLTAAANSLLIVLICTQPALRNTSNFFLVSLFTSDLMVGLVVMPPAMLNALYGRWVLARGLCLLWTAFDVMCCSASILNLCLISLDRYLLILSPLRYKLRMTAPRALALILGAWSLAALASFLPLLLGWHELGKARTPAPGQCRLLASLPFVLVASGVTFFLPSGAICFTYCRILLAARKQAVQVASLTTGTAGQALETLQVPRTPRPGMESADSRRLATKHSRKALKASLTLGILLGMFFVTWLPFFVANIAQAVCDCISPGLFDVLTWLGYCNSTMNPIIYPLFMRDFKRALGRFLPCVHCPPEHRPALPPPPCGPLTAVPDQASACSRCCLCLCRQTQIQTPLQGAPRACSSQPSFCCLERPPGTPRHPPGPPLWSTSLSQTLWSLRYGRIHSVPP

[5] = target: T3, 5-hydroxytryptamine receptor 1B (Homo sapiens, UniProt P28222); experiment: Displacement of [3H]5-HT binding to cloned 5-hydroxytryptamine 1B receptor stably expressed in CHO cells; type: cell-based
T3 sequence (P28222 whole entry): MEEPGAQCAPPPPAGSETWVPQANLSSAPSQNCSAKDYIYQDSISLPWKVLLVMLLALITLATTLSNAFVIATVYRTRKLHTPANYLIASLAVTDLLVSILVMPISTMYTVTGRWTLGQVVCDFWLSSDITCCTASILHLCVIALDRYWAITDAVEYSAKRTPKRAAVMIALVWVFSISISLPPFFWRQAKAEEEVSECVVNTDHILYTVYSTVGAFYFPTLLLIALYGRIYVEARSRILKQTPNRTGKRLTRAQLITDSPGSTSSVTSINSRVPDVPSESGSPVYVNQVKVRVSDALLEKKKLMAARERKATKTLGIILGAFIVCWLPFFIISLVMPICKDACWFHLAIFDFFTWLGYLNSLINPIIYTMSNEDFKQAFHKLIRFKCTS
How it was run: (§1)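 Membranes from thawed CHO cells with human 5-HT1B or 5-HT1D, washed in 50 mM Tris-HCl pH 7.7, preincubated 10 min at 37 °C to remove endogenous 5-HT. Buffer holds 0.1% ascorbate, 10 μM pargyline and 4 mM CaCl2. Uses 2.0 nM [3H]5-HT, 30 min at 37 °C; 10 μM 5-HT defines nonspecific binding. Filtration; IC50 by nonlinear regression; duplicates, 2–5 occasions.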

[6] = Ratio of IC50 for human 5-HT1B to human 5-HT1D receptors
[7] = target: 5-hydroxytryptamine receptor 7 (Rattus norvegicus, UniProt P32305); experiment: Compound was tested for the displacement of [3H]5-HT binding to cloned rat 5-hydroxytryptamine 7 receptor stably expressed in CHO cells; type: cell-based
5-hydroxytryptamine receptor 7, sequence (P32305 whole entry): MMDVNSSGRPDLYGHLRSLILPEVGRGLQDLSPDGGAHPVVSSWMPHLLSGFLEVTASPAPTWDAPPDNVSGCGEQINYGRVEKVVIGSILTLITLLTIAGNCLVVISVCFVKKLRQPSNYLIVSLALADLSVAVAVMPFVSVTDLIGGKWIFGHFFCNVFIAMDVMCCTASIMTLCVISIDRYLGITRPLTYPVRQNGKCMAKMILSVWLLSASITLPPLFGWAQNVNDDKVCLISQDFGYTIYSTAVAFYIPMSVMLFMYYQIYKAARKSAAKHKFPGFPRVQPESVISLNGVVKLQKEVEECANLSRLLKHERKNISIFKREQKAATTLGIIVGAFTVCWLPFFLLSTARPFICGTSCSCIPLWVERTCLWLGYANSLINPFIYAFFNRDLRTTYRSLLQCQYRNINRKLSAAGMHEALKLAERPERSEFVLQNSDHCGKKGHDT

[8] = target: T4, 5-hydroxytryptamine receptor 1D (Homo sapiens, UniProt P28221); experiment: Agonist-induced [35S]- GTPgammaS binding in CHO cells stably transfected with 5-hydroxytryptamine 1D receptor; type: cell-based
T4 sequence (P28221 whole entry): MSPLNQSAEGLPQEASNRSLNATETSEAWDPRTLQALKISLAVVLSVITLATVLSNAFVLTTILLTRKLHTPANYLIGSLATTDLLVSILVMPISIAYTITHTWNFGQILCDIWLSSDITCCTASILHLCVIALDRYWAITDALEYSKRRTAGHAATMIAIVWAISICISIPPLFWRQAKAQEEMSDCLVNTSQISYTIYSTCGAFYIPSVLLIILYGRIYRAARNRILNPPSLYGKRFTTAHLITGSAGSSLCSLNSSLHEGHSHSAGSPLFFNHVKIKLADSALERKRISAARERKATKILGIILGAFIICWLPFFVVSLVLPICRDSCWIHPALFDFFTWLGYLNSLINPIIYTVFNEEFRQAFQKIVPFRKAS
How it was run: (§2)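 Membranes from thawed CHO cells with human 5-HT1D, prepared in ice-cold 20 mM Hepes/EDTA at pH 7.4, spun at 40000g. Assay buffer: 100 mM NaCl, 10 mM MgCl2, 0.1% ascorbate, 10 μM pargyline. GDP 100 μM plus drug, 20 min at 30 °C, then ice 15 min. Then 100 pM [35S]GTPγS, 30 min at 30 °C, filtration. Emax is taken as % of maximal 5-HT response; duplicates, 2–5 occasions.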

[9] = target: 5-hydroxytryptamine receptor 2A (Homo sapiens, UniProt P28223); experiment: Compound was tested for the displacement of [3H]5-HT binding to cloned human 5-hydroxytryptamine 2A receptor stably expressed in CHO cells; type: cell-based
5-hydroxytryptamine receptor 2A, sequence (P28223 whole entry): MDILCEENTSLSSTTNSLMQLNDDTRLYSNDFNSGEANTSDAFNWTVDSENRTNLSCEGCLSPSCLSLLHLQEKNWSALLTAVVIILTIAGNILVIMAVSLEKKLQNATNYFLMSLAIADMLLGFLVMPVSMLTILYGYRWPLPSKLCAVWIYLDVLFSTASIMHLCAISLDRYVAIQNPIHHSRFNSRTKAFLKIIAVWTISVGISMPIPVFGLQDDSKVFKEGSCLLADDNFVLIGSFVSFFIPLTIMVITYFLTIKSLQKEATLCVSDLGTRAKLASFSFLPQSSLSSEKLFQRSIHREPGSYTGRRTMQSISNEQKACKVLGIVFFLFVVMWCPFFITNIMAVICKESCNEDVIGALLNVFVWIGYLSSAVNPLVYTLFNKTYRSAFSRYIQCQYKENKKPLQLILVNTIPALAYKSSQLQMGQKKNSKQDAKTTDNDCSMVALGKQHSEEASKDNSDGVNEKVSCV

[10] = target: 5-hydroxytryptamine receptor 1E (Homo sapiens, UniProt P28566); experiment: Compound was tested for the displacement of [3H]5-HT binding to cloned human 5-hydroxytryptamine 1E receptor stably expressed in CHO cells; type: cell-based
5-hydroxytryptamine receptor 1E, sequence (P28566 whole entry): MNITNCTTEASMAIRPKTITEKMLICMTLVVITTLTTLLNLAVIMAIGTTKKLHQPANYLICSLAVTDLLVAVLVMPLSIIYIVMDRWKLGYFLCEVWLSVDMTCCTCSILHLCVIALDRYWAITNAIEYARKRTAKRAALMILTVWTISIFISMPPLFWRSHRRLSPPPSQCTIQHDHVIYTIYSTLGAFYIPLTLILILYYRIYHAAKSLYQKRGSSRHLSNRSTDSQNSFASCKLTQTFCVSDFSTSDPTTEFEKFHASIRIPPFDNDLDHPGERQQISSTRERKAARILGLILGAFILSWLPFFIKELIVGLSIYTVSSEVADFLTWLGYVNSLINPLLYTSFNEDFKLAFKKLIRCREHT

[11] = target: T3, 5-hydroxytryptamine receptor 1B; experiment: Binding affinity at cloned human 5-hydroxytryptamine 1B receptor stably expressed in CHO cells by [3H]5-HT displacement.; type: cell-based
[12] = target: T4, 5-hydroxytryptamine receptor 1D; experiment: Maximum stimulation of [35S]GTP-gamma-S, binding in CHO cells expressing human 5-HT-1d relative to 5-HT; type: functional, cell-based; how it was run: as §2
[13] = target: T4, 5-hydroxytryptamine receptor 1D; experiment: Binding affinity at human cloned 5-hydroxytryptamine 1D receptor stably expressed in CHO cells by [3H]5-HT displacement.; type: cell-based; how it was run: as §1

Structure (SMILES)	IC50 [1] [nM]	IC50 [2] [nM]	IC50 [3] [nM]	IC50 [4] [nM]	IC50 [5] [nM]	Selectivity [6]	IC50 [7] [nM]	EC50 [8] [nM]	IC50 [9] [nM]	IC50 [10] [nM]	IC50 [11] [nM]	Efficacy [12] [%]	IC50 [13] [nM]
COC[C@H](NC1CCN(CCCc2c[nH]c3ccc(-n4cnnc4)cc23)CC1)c1ccccc1						70		0.9			210	93	3
C[C@H](Cc1ccccc1)NC1CCN(CCCc2c[nH]c3ccc(-n4cnnc4)cc23)CC1						31		6.8			170	71	5.5
OC[C@H](Cc1ccccc1)NC1CCN(CCCc2c[nH]c3ccc(-n4cnnc4)cc23)CC1						67		3.6			140	76	2.1
C[C@@H](NC1CCN(CCCc2c[nH]c3ccc(-n4cnnc4)cc23)CC1)[C@H](O)c1ccccc1						18		15			200	76	11

The remaining compounds from weak to strong by EC50 [8], led by results:

IC50 [1] [nM]	IC50 [2] [nM]	IC50 [3] [nM]	IC50 [4] [nM]	IC50 [5] [nM]	Selectivity [6]	IC50 [7] [nM]	EC50 [8] [nM]	IC50 [9] [nM]	IC50 [10] [nM]	IC50 [11] [nM]	Efficacy [12] [%]	IC50 [13] [nM]	Structure (SMILES)
					47		10			210	82	4.5	CN(C1CCN(CCCc2c[nH]c3ccc(-n4cnnc4)cc23)CC1)[C@@H](CO)c1ccccc1
					27		5.1			150	100	5.5	OCCC(NC1CCN(CCCc2c[nH]c3ccc(-n4cnnc4)cc23)CC1)c1ccccc1 (stereo not given)
					19		3.4			98	59	5.2	CC(CO)(NC1CCN(CCCc2c[nH]c3ccc(-n4cnnc4)cc23)CC1)c1ccccc1 (stereo not given)
> 10000	> 10000	66	> 10000	150	170	540	0.8	1100	> 10000				OC[C@H](NC1CCN(CCCc2c[nH]c3ccc(-n4cnnc4)cc23)CC1)c1ccc(F)cc1

Reference: ChEMBL document CHEMBL1132157 (J Med Chem, 1999)
